Columns and labels:
Caco-2 = assay: Apparent Permeability through Caco-2 cell monolayers (n = 4); assay type: functional, cell-based
Summary of the method: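 Caco-2 cells seeded on polycarbonate inserts (0.45 µm pore, 6.5 mm) and grown 21 days to differentiate; TEER >400 Ω/cm² before and after. ³H-acetylated peptide or [¹⁴C]mannitol (200 µM) added apically in HBSS/25 mM HEPES pH 7.4, 37 °C, shaken 400 rpm. Receiver chamber swapped at 30, 90, 150 min; scintillation counting. Papp averaged over four replicates.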

Rattus norvegicus [1] = organism: Rattus norvegicus; assay: Percent Hemolysis observed in rat red blood cells when Treated with 5 mM concentration; assay type: functional
Rattus norvegicus [2] = organism: Rattus norvegicus; assay: Percent Hemolysis observed in rat red blood cells when Treated with 1 mM concentration; assay type: functional
Rattus norvegicus [3] = organism: Rattus norvegicus; assay: Percent Hemolysis observed in rat red blood cells when Treated with 2 mM concentration; assay type: functional

SMILES | Papp (Caco-2) | Hemolysis (Rattus norvegicus [1]) [%] | Hemolysis (Rattus norvegicus [2]) [%] | Hemolysis (Rattus norvegicus [3]) [%]
OC[C@@H](O)[C@@H](O)[C@H](O)[C@H](O)CO | 5.88 10e-6 cm s-1 | – | – | –
CCCCCCCCCCCCOS(=O)(=O)[O-].[Na+] [SODIUM LAURYL SULFATE] | – | 62.66 | 12.25 | 51.54

Reference: ChEMBL document CHEMBL1136746 (2003)
